Measurements published in ChEMBL document CHEMBL1142657, “Imidazolidin-4-one derivatives of primaquine as novel transmission-blocking antimalarials” (J Med Chem, 2005).

Tests used:
[1] = Mean number of Plasmodium berghei ANKA […] production in Anopheles stephensi mosquito after treatment with the compound at a dosage 0 umol.1/kg; type: functional, Culicidae
In short: (§1)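 BalbC mice were infected ip with 10⁷ P. berghei ANKA-parasitized erythrocytes. After 4 days, gametocytes and exflagellation were confirmed on Giemsa smears, and mice were randomized into groups of six. Each received a single ip dose (10 or 50 µmol/kg; controls given PBS). 2 h later, anesthetized mice were placed on Anopheles stephensi cages. Read-outs: % mosquitoes with oocysts, and mean oocysts per infected mosquito (SE).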

[2] = Mean number of Plasmodium berghei ANKA […] production in Anopheles stephensi mosquito after treatment with the compound at a dosage 50 umol.1/kg; type: functional, Culicidae; in short: as §1
Culicidae [3] = assay: Percentage of Plasmodium berghei ANKA infected Anopheles stephensi mosquitos after treatment with the compound at a dosage of 10 umol.1/kg; type: functional; in short: as §1
[4] = Percent hydrolysis to the corresponding amino acid product 3, in 80% human plasma at 37C after 3 days of treatment with the compound; type: ADME, cell-free; settings: 72 h
In short: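 Aliquots were quenched in acetonitrile and centrifuged. Supernatant went to reversed-phase HPLC (pH 4.75 sodium acetate/acetonitrile gradient with triethylamine) for substrate and amino acid product. Reported as % hydrolysis after 3 days.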

Culicidae [5] = assay: Percentage of Plasmodium berghei ANKA infected Anopheles stephensi mosquitos after treatment with the compound at a dosage of 50 umol.1/kg; type: functional; in short: as §1
[6] = Mean number of Plasmodium berghei ANKA […] production in Anopheles stephensi mosquito after treatment with the compound at a dosage 10 umol.1/kg; type: functional, Culicidae; in short: as §1
[7] = Percent hydrolysis to the corresponding amino acid product 3, in pH 7.4 phosphate buffer at 37C after 3 days of treatment with the compound; type: ADME, Homo sapiens; settings: read-out: Hydrolysis
In short: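 Hydrolysis followed in pH 7.4 phosphate saline buffer at 37 °C. Substrate and amino acid product were measured by reversed-phase HPLC (pH 4.75 sodium acetate/acetonitrile gradient with triethylamine). Reported as % conversion after 3 days and as half-life in days.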

Culicidae [8] = assay: Percentage of Plasmodium berghei ANKA infected Anopheles stephensi mosquitos after treatment with the compound at a dosage of 0 umol.1/kg; type: functional; in short: as §1

Compound	Hydrolysis [4]	degraded at 72 h [7]	Activity [1]	Activity [2]	Infectedmosquitoes (Culicidae [3])	Infectedmosquitoes (Culicidae [5])	Activity [6]	Infectedmosquitoes (Culicidae [8])
COc1cc(NC(C)CCCN2C(=O)[C@H](Cc3ccccc3)NC23CCCC3)c2ncccc2c1 (stereo partly drawn)	3%	–	66.1	0	65%	0%	51.6	–
COc1cc(NC(C)CCCN2C(=O)[C@H](Cc3ccccc3)NC23CCCCCC3)c2ncccc2c1 (stereo partly drawn)	–	10%	120	0	90%	0%	78.9	–
COc1cc(NC(C)CCCN2C(=O)[C@H](C(C)C)NC2(C)C)c2ncccc2c1 (stereo partly drawn)	–	–	105	0.9	25%	5%	5	–
COc1cc(NC(C)CCCN)c2ncccc2c1 (stereo not drawn) [PRIMAQUINE]	–	–	83.2	0	10%	50%	2.6	0%
COc1cc(NC(C)CCCN2C(=O)[C@H](Cc3ccccc3)NC23CCCCC3)c2ncccc2c1 (stereo partly drawn)	–	–	83.2	0	83%	0%	71	–
COc1cc(NC(C)CCCN2C(=O)[C@H](C(C)C)NC23CCCCCC3)c2ncccc2c1 (stereo partly drawn)	–	–	120	–	65%	–	17.7	–
COc1cc(NC(C)CCCN2C(=O)CNC23CCCCC3)c2ncccc2c1 (stereo not drawn)	–	–	105	0	25%	0%	7.4	65%

The next lines start with results.

Hydrolysis [4]	degraded at 72 h [7]	Compound	Activity [1]	Activity [2]	Infectedmosquitoes (Culicidae [3])	Infectedmosquitoes (Culicidae [5])	Activity [6]	Infectedmosquitoes (Culicidae [8])
5%	–	COc1cc(NC(C)CCCN2C(=O)[C@H](C(C)C)NC23CCCC3)c2ncccc2c1 (stereo partly drawn)	51	0.5	35%	15%	4.2	–
–	8%	COc1cc(NC(C)CCCN2C(=O)[C@H](C(C)C)NC23CCCCC3)c2ncccc2c1 (stereo partly drawn)	51	0.4	85%	25%	61.1	–
16%	–	COc1cc(NC(C)CCCN2C(=O)CNC2(C)C)c2ncccc2c1 (stereo not drawn)	105	0	21%	0%	6.1	–
9%	–	COc1cc(NC(C)CCCN2C(=O)[C@H](C)NC23CCCCC3)c2ncccc2c1 (stereo partly drawn)	83.2	0	20%	0%	0.8	–
–	6%	COc1cc(NC(C)CCCN2C(=O)[C@H](Cc3ccccc3)NC2(C)C)c2ncccc2c1 (stereo partly drawn)	66.1	0	76%	0%	61.2	–
–	10%	COc1cc(NC(C)CCCN2C(=O)[C@H](CC(C)C)NC2(C)C)c2ncccc2c1 (stereo partly drawn)	120	1	30%	20%	13.7	–
